Apaf1 inhib: blocks human Apaf-1 apoptosome activity; O14727; reconstituted apoptosome caspase-3 activity, DEVD-Rh110 fluorescence; inhibition, % at 20 µM; actives 0.71% (n = 330,000); AID 489030; active = inhibition of at least 40% at 20 µM
Target sequence (O14727 whole entry, looked up): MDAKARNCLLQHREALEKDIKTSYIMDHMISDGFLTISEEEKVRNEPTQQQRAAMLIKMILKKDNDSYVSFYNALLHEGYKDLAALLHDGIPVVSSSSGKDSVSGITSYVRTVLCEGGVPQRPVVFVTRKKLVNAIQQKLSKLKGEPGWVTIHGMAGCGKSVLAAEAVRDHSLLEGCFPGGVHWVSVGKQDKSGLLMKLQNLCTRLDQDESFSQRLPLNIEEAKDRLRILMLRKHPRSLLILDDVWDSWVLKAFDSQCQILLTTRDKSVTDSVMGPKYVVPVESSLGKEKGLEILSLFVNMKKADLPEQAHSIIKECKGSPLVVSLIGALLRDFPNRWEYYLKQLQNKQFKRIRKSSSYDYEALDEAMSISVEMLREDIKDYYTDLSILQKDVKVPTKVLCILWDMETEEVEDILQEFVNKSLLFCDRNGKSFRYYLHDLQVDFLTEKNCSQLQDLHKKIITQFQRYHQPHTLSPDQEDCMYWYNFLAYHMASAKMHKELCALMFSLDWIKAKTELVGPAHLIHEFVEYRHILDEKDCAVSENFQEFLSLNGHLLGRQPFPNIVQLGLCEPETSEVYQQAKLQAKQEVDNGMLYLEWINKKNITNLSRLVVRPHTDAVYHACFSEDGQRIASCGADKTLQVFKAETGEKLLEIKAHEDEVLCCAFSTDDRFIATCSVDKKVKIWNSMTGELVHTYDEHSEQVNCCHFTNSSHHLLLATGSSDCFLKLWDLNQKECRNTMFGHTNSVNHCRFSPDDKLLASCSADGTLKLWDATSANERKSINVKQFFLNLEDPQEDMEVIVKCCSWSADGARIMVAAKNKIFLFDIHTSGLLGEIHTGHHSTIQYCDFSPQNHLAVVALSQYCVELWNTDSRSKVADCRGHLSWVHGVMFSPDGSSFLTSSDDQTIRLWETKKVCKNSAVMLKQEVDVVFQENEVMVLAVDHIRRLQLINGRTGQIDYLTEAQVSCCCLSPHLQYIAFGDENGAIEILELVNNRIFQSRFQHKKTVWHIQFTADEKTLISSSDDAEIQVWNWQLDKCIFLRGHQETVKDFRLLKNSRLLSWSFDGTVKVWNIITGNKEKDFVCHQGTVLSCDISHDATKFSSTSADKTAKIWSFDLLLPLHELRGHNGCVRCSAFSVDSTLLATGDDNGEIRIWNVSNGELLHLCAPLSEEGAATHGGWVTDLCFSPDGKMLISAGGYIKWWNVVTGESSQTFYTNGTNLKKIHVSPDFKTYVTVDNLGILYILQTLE
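detection = Rh110 fluorescence intensity | test system = biochemical Apaf-1 apoptosome reconstitution | also added = cytochrome c and DEVD-Rh110 substrate | schedule = 30 min plus 50 min, RT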
GSTO1 counter: counter-screen for RBBP9 inhibitors: inhibitors of human GSTO1 | P78417 | recombinant GSTO1, activity-based probe fluorescence polarization | inhibition, % at 5.96 µM | actives 1.1% (n = 300,000) | AID 1974;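 active = inhibition above the campaign mean inhibition plus 3 SD, cut at about 35% in these data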
PAD4 inh: inhibitors of human PAD4 | recombinant PAD4, RCA probe fluorescence polarization | Q9UM07 | AID 485272 | inhibition, % at 6.36 µM | actives 0.41% (n = 330,000);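 active = percent inhibition above a cutoff equal to the mean of all tested compounds plus 3 SD, cut at about 15% in these data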
TDP2 inh: blocks human TDP2 phosphodiesterase activity | O95551 | recombinant TDP2, T5PNP hydrolysis, p-nitrophenol absorbance 415 nm | inhibition, % at 12.8 µM | actives 0.34% (n = 370,000);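 active = inhibition above the mean of all tested compounds plus 3 SD, set per campaign, cut at about 25% in these data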
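Read-out basis: percent inhibition. System: recombinant human TDP2. Buffer or medium: Mg2+-containing Tris-HCl buffer, pH 7.5. Repeats: single replicate. Timing: reaction 2 h, 37 °C. Benchmarks: high control without enzyme, low control DMSO plus TDP2. Probe or stimulus: 5 mM T5PNP. Doses: 12.8 µM only. Measured by: epi absorbance of p-nitrophenol freed from T5PNP by hydrolysis.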
JMJD2C inh: human JMJD2C demethylase inhibition; GST-JMJD2C(1-420) H3K9me3 demethylation, DELFIA europium; inhibition, % at 2.35 µM; actives 0.069% (n = 330,000);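 active = more than half of a compound's replicate wells show inhibition beyond 50%, single wells judged on their own value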;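 note: signal counts dimethyl H3K9 product captured on neutravidin plate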
UBC9 SUMO inh: blocks human SUMOylation mediated by UBC9 | HTRF SUMOylation assay, SAE1/SAE2 + UBC9, in vitro | actives 0.36% (n = 290,000) | P63279 | inhibition, % at 35 µM; in the data active = inhibition above about 50%, passing the limit was not always enough
Apaf-1 inh conf: Apaf-1 inhibition, single-dose confirmed; shares compounds with Apaf1 inhib; reconstituted apoptosome, caspase-3 DEVD-Rh110 fluorescence; inhibition, % at 20 µM; actives 25% (n = 1,800); AID 504614;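 active = mean inhibition of at least 40% at 20 µM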
Rh110 quench: counter-screen for Apaf-1 inhibitors: fluorescence interference; shares compounds with Apaf1 inhib; activation (fluorescence interference), % at 20 µM; 1,800 tested, under 10 active; Rh110 fluorescence interference, quenched caspase reaction;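 active = signal rise of 40% or more at 20 µM, treated as a fluorescence artifact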
Numbers stand for hits. Shown are actives, neighbours in structure and some others; about 1.6% of the full set was active somewhere.

Screening COc1ccc(-c2cc(-c3ccccc3)c(-c3ccccc3)nn2)cc1 returned TDP2 inh inactive.
`COc1ccc(C[C@H]2CN3C(=NC[C@@H]3C(C)C)N2CCNC(=O)c2ccc(C)c(Br)c2)cc1` gave Apaf1 inhib 46.6, GSTO1 counter inactive, PAD4 inh inactive, JMJD2C inh inactive, UBC9 SUMO inh inactive, Apaf-1 inh conf inactive and Rh110 quench inactive.
For O=C1c2ccccc2-c2nnc(-c3ccccc3)cc21 the results were Apaf1 inhib 71, GSTO1 counter inactive, PAD4 inh inactive, TDP2 inh inactive, JMJD2C inh inactive, UBC9 SUMO inh inactive, Apaf-1 inh conf inactive and Rh110 quench inactive.
`Cc1ccccc1-n1nnnc1SCC(N)=O` gave Apaf1 inhib inactive, GSTO1 counter inactive, PAD4 inh inactive, TDP2 inh inactive, JMJD2C inh inactive and UBC9 SUMO inh inactive.
For Cc1ccccc1C(=O)N(C)[C@H]1C[C@H]2c3[nH]c4c(-c5ccc6c(c5)OCO6)cccc4c3CCN2C[C@H]1[C@H](C)O the results were TDP2 inh inactive.
Screening CC1CCN(CCCn2c(=S)[nH]c3c(sc4ccccc43)c2=O)CC1 returned Apaf1 inhib inactive, GSTO1 counter inactive, PAD4 inh inactive, TDP2 inh inactive, JMJD2C inh inactive and UBC9 SUMO inh inactive.
`O=C(c1ccncc1F)N1CCC(n2nnc3ncccc32)CC1` gave TDP2 inh inactive.
CN(C)CCCN(C(=O)c1ccc(C(=O)c2ccccc2)cc1)c1nc2cc3c(cc2s1)OCO3 was read as Apaf1 inhib 60, GSTO1 counter inactive, PAD4 inh inactive, TDP2 inh inactive, JMJD2C inh inactive, UBC9 SUMO inh inactive, Apaf-1 inh conf inactive and Rh110 quench inactive.
Screening O=C(c1ccc2ncsc2c1)N1CCCC(C(F)(F)F)C1 (stereo not drawn) returned Apaf1 inhib 42, GSTO1 counter inactive, PAD4 inh inactive, TDP2 inh inactive, JMJD2C inh inactive, Apaf-1 inh conf inactive and Rh110 quench inactive.
CCC[C@H]1[C@@H](OC(=O)N2CCN(c3ccccc3)CC2)CC[C@@]23CCCN2C(=O)CCC[C@@H]13 was read as TDP2 inh inactive.
`O=C(NCc1ccccc1)NCC12CC3CC(CC(C3)C1)C2` gave Apaf1 inhib inactive, GSTO1 counter inactive, PAD4 inh inactive, TDP2 inh inactive, JMJD2C inh inactive and UBC9 SUMO inh inactive.
For CC1CCCC(NC(=O)COC(=O)c2ccccc2[N+](=O)[O-])C1C (stereo not drawn) the results were Apaf1 inhib inactive, GSTO1 counter inactive, PAD4 inh inactive, TDP2 inh inactive, JMJD2C inh inactive and UBC9 SUMO inh inactive.
For CCOc1ccc(NS(=O)(=O)c2cc(C(=O)NCCCN3CCOCC3)ccc2C)cc1 the results were Apaf1 inhib 65, PAD4 inh inactive, TDP2 inh inactive, JMJD2C inh inactive, Apaf-1 inh conf inactive and Rh110 quench inactive.
Screening COC(=O)C1=C(C)N(Cc2ccccc2)C(=NCCc2ccccn2)N[C@H]1c1cccc(C(F)(F)F)c1 returned Apaf1 inhib 48, PAD4 inh inactive, TDP2 inh inactive, JMJD2C inh inactive, Apaf-1 inh conf inactive and Rh110 quench inactive.
For O=C1/C(=C\c2ccc(-c3ccccc3[N+](=O)[O-])o2)C(c2ccccc2)=NN1c1ccccc1 the results were Apaf1 inhib 43.8, GSTO1 counter inactive, PAD4 inh inactive, TDP2 inh inactive, JMJD2C inh inactive, UBC9 SUMO inh inactive, Apaf-1 inh conf inactive and Rh110 quench inactive.
`Cc1cc(C)c2sc(N(CCCN(C)C)C(=O)c3ccc(S(=O)(=O)N(C)C4CCCCC4)cc3)nc2c1` gave Apaf1 inhib 40, GSTO1 counter inactive, PAD4 inh inactive, TDP2 inh inactive, JMJD2C inh inactive, Apaf-1 inh conf inactive and Rh110 quench inactive.

Screening results from PubChem.
